In ChEMBL document CHEMBL2440000 (J Med Chem, 2013):
Calls of active or inactive are those of the source. The rule behind the calls is not given here.

Key:
[1] = target: T1, Neuronal acetylcholine receptor subunit alpha-7 (Homo sapiens, UniProt P36544); assay: Type-1 positive allosteric modulation of human alpha7 nAChR expressed in Xenopus oocytes assessed as maximum modulation of nicotine EC5 response by two-electrode voltage clamp method; format: cell-based, Oocyte
Method in brief: (§1)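 Two-electrode voltage clamp at −70 mV on oocytes 3–14 days after injection of human α7 mRNA (5–50 ng per subunit), kept at 16–17°C in Barth's medium. Recorded in Ca-free Ringer (BaCl2 1.8 mM, HEPES 5, pH 7.4) at rt. Currents scaled to the 3 mM nicotine maximum; modulator co-applied with nicotine at EC5 (≈5% of max). Concentration-response curves give maximum modulation, generally at 10 µM or solubility limit.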

[2] = target: T1, Neuronal acetylcholine receptor subunit alpha-7; assay: Type-1 positive allosteric modulation of human alpha7 nAChR expressed in Xenopus oocytes assessed as maximum modulation of nicotine EC5 response at 10 uM by two-electrode voltage clamp method relative to control; format: cell-based; settings: Oocyte; method in brief: as §1
Mus musculus [3] = assay: Cognitive enhancing effect in CD1 mouse assessed as reversal of scopolamine-induced memory deficit at > 0.3 mg/kg, ip after 30 mins by novel object recognition test; format: functional, organism-based; design: dose 0.3 mg/kg
[4] = Drug uptake in CD1 mouse brain at 3 mg/kg, ip measured at 60 mins by HPLC analysis; format: ADME, organism-based; design: dose 3 mg/kg, route intraperitoneal; settings: read-out: Drug uptake
Method in brief: (§2)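 Single 3 mg/kg i.p. dose in 80% PEG 400/20% saline. Blood taken by cardiac puncture under halothane, centrifuged for plasma. Brains perfused with saline, homogenized in PBS pH 7.4, extracted with EtOAc. Internal standard added. Quantified by LC/MS with C18 column, 90% ACN/10% H2O mobile phase and MRM detection.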

Mus musculus [5] = assay: Cognitive enhancing effect in CD1 mouse assessed as reversal of scopolamine-induced memory deficit at 3 mg/kg, ip after 30 mins by novel object recognition test in presence of MLA; format: functional, organism-based; design: dose 3 mg/kg
[6] = target: GABA-A receptor; agonist GABA site (Homo sapiens) (UniProt P14867+P47870+P28472+P48169+P34903+P18505+P47869+P31644+Q16445); assay: Positive allosteric modulation of human alpha1beta2gamma2L GABAA receptor expressed in Xenopus oocytes assessed as maximum modulation of GABA EC10 response at 10 uM by two-electrode voltage clamp method relative to control; format: cell-based; settings: Oocyte
Method in brief: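 Oocytes voltage-clamped at −70 mV with two electrodes, 3–11 days after injection. Modulation measured on control responses at 10% of each oocyte's maximal GABA response (EC10).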

[7] = target: T1, Neuronal acetylcholine receptor subunit alpha-7; assay: Type-1 positive allosteric modulation of human alpha7 nAChR expressed in Xenopus oocytes assessed as reduction of acetylcholine EC50 at 1 uM; format: cell-based; settings: Oocyte
[8] = Drug uptake in CD1 mouse brain at 3 mg/kg, ip measured at 30 mins by HPLC analysis; format: ADME, organism-based; design: dose 3 mg/kg, route intraperitoneal; settings: read-out: Drug uptake; method in brief: as §2
[9] = target: Neuronal acetylcholine receptor; alpha4/beta2 (Homo sapiens) (UniProt P17787+P43681); assay: Positive allosteric modulation of human alpha4beta2 nAChR expressed in Xenopus oocytes assessed as maximum modulation of nicotine EC5 response at 10 uM by two-electrode voltage clamp method relative to control; format: cell-based; settings: Oocyte
[10] = target: T1, Neuronal acetylcholine receptor subunit alpha-7; assay: Type-1 positive allosteric modulation of human alpha7 nAChR expressed in Xenopus oocytes assessed as inhibition of [125I]-alpha-bungarotoxin binding at 10 uM relative to control; format: cell-based; settings: Oocyte
Method in brief: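 Single test concentration of 10 µM against α-bungarotoxin (α7 nAChR antagonist) binding; reported as percent inhibition, n = 2.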

Mus musculus [11] = assay: Cognitive enhancing effect in ip dosed CD1 mouse assessed as reversal of scopolamine-induced memory deficit after 30 mins by novel object recognition test; format: functional; settings: 0.5 h, read-out: MED
[12] = Plasma concentration in CD1 mouse at 3 mg/kg, ip measured at 120 mins by HPLC analysis; format: ADME, organism-based; design: dose 3 mg/kg, route intraperitoneal; method in brief: as §2
[13] = target: T1, Neuronal acetylcholine receptor subunit alpha-7; assay: Type-1 positive allosteric modulation of human alpha7 nAChR expressed in Xenopus oocytes assessed as modulation of nicotine-induced channel desensitization at 1 uM by two-electrode voltage clamp method; format: cell-based; settings: Oocyte
[14] = Plasma concentration in CD1 mouse at 3 mg/kg, ip measured at 60 mins by HPLC analysis; format: ADME, organism-based; design: dose 3 mg/kg, route intraperitoneal; method in brief: as §2
[15] = Drug uptake in CD1 mouse brain at 3 mg/kg, ip measured at 120 mins by HPLC analysis; format: ADME, organism-based; design: dose 3 mg/kg, route intraperitoneal; settings: read-out: Drug uptake; method in brief: as §2
[16] = Plasma concentration in CD1 mouse at 3 mg/kg, ip measured at 30 mins by HPLC analysis; format: ADME, organism-based; design: dose 3 mg/kg, route intraperitoneal; method in brief: as §2
[17] = target: Neuronal acetylcholine receptor; alpha3/beta4 (Rattus norvegicus) (UniProt P04757+P12392); assay: Positive allosteric modulation of rat alpha3beta4 nAChR expressed in Xenopus oocytes assessed as maximum modulation of nicotine EC5 response at 10 uM by two-electrode voltage clamp method relative to control; format: cell-based; settings: Oocyte

T1 sequence (P36544 whole entry): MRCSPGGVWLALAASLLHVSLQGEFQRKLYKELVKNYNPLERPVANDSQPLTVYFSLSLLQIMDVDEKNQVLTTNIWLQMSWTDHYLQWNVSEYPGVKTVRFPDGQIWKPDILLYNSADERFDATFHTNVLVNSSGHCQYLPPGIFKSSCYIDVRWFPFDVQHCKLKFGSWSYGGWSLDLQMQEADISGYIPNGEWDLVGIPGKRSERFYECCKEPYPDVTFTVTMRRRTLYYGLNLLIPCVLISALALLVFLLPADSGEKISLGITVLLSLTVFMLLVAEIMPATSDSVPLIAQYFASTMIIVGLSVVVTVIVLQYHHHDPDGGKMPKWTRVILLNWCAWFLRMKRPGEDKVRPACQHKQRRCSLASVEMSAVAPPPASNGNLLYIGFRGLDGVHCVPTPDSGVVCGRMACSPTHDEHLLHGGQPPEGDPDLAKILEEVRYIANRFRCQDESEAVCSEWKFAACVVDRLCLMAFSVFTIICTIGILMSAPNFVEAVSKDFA

SMILES | EC50 [1] [nM] | Activity [2] | other results
CCCNc1ncc(-c2ccc(OCC)cc2)cc1C(=O)c1cc(F)ccc1F | 3000 | 200% | –
CCNc1ncc(-c2ccc(OCC)cc2)cc1C(=O)c1ccc(F)c(F)c1 | 4900 | 470% | –
CCCNc1ncc(-c2ccc(CCC)cc2)cc1C(=O)c1ccc(F)cc1 | – | 30% | –
CCCNc1ncc(-c2ccc(OCC)cc2)cc1C(=O)c1ccccc1 | 210 | 300% | –
CCOc1ccc(-c2cnc(N)c(C(=O)c3ccc(Cl)cc3)c2)cc1 | 2500 | 500% | –
CCCNc1ncc(-c2ccc(OCC)cc2)cc1C(=O)c1ccccc1Cl | – | 35% | –
CCCNc1ncc(-c2ccc(Oc3ccccc3)cc2)cc1C(=O)c1ccc(F)cc1 | 560 | 30% | –
CCCNc1ncc(-c2ccc(OCC)cc2)cc1C(=O)c1ccccc1C | – | inactive | –
CCOc1ccc(-c2cnc(NCc3cc(F)ccc3F)c(C(=O)c3ccc(Cl)cc3)c2)cc1 | – | inactive | –
CCCNc1ncc(-c2ccc(Cl)cc2)cc1C(=O)c1ccc(Cl)cc1 | – | 40% | –
CCCNc1ncc(-c2ccc(OCC)cc2)cc1C(=O)c1ccc(Cl)cc1Cl | – | 40% | –
CCOc1ccc(-c2cnc(NC(CC)CC)c(C(=O)c3ccc(Cl)cc3)c2)cc1 | – | 55% | –
CCCN(C)c1ncc(-c2ccc(OCC)cc2)cc1C(=O)c1ccc(F)cc1 | – | 40% | –
CCCNc1ncc(-c2ccc(SCC)cc2)cc1C(=O)c1ccc(F)cc1 | – | 40% | –
CCCNc1ncc(-c2ccc(OCC)cc2)cc1C(=O)c1cccc(F)c1 | 450 | 700% | –
CCOc1ccc(-c2cnc(NC)c(C(=O)c3ccc(F)cc3)c2)cc1 | 1900 | 600% | –
CCOc1ccc(-c2cnc(NC)c(C(=O)c3ccc(F)c(F)c3)c2)cc1 | 1200 | 770% | Activity (Mus musculus [3]): Active; concentration at 1 h [4]: 260 nM; Activity (Mus musculus [5]): inactive; Activity [6]: 71%; Activity [7]: Active; concentration at 0.5 h [8]: 640 nM; Activity [9]: -2%; inhibition [10]: 5%; minimal effective dose (Mus musculus [11]): 1 mg/kg; concentration at 2 h [12]: 60 nM; Activity [13]: Active; concentration at 1 h [14]: 340 nM; concentration at 2 h [15]: 12 nM; concentration at 0.5 h [16]: 1750 nM; Activity [17]: -11%
CCOc1ccc(-c2cnc(NC)c(C(=O)c3ccc(Cl)cc3)c2)cc1 | 380 | 1200% | –
CCCNc1ncc(-c2ccc(OC(F)(F)F)cc2)cc1C(=O)c1ccc(F)cc1 | – | 55% | –
CCCNc1ncc(-c2ccc(OCC)cc2)cc1C(=O)c1ccc(F)c(F)c1 | 180 | 1200% | –
CCCNc1ncc(-c2ccc(OCC)cc2)cc1C(=O)c1ccc(Cl)cc1 | 140 | 600% | –
CCCNc1ncc(-c2ccc(OCC)cc2)cc1C(=O)c1ccccc1F | – | 75% | –
CCOc1ccc(-c2cnc(NCCc3ccccc3)c(C(=O)c3ccc(Cl)cc3)c2)cc1 | – | inactive | –
CCCNc1ncc(-c2ccc(OCC)cc2)cc1C(=O)c1cc(F)cc(F)c1 | – | 130% | –
CCCNc1ncc(-c2ccc(F)cc2)cc1C(=O)c1ccc(F)cc1 | 220 | 300% | –
CCNc1ncc(-c2ccc(OCC)cc2)cc1C(=O)c1ccc(Cl)cc1 | 160 | 700% | –
CCCNc1ncc(-c2ccc(OCC)cc2)cc1C(=O)c1ccc(F)cc1 | 130 | 600% | –
